ChEMBL document CHEMBL4373648, “Anti-biofilm activity of quinazoline derivatives against Mycobacterium smegmatis” (Medchemcomm, 2019)

Assays:
[1] = tested on: Mycolicibacterium smegmatis; experiment: Antibiofilm activity against Mycobacterium smegmatis str. MC2 155 ATCC 700084 after 48 hrs by crystal violet staining based […] assay; format: functional, organism-based; conditions: MC2 155 ATCC 700084, 48 h
Procedure, shortened: (§1)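 IC50 is the concentration giving 50% inhibition of biofilm formation relative to an untreated control.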

[2] = tested on: Mycolicibacterium smegmatis; experiment: Antibiofilm activity against Mycobacterium smegmatis str. MC2 155 ATCC 700084 after 48 hrs by crystal violet staining based spectrophotometric assay; format: functional, organism-based; conditions: MC2 155 ATCC 700084, 48 h; procedure, shortened: as §1
[3] = tested on: Mycolicibacterium smegmatis; experiment: Toxicity against Mycobacterium smegmatis str. MC2 155 ATCC 700084 at 60 uM assessed as planktonic growth inhibition incubated for 4 to 48 hrs followed by replating on 7H10 plates and measured after 48 hrs by time kill curve assay; format: organism-based; conditions: in vivo
Procedure, shortened: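 Planktonic growth curves of bacteria grown with compound at 60 μM were compared with curves from untreated cultures.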

[4] = Hemolytic activity in sheep RBC at 500 uM incubated for 1 hr under shaking condition by UV-spectrophotometry relative to 1% Triton-X; format: ADME, cell-based, Ovis aries, Erythrocyte; conditions: sheep red blood cells (erythrocytes), read-out: Activity
Procedure, shortened: (§2)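 Red blood cells were exposed to compound, and hemolysis was expressed as percent lysis relative to 1% Triton-X. The assay served as an antibiotic toxicity screen, and 500 μM was the highest concentration tested.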

[5] = Hemolytic activity in sheep RBC at 200 uM incubated for 1 hr under shaking condition by UV-spectrophotometry relative to 1% Triton-X; format: ADME, cell-based, Ovis aries, Erythrocyte; conditions: sheep red blood cells (erythrocytes), read-out: Activity; procedure, shortened: as §2
[6] = Hemolytic index, ratio of compound concentration causing hemolysis in sheep RBC to IC50 for antibiofilm activity against Mycobacterium smegmatis str. MC2 155 ATCC 700084
Procedure, shortened: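 Red blood cells were exposed to compound at up to 500 μM, including 200 μM. Lysis was quantified relative to 1% Triton-X. The index was calculated as the hemolysis-causing concentration divided by the biofilm-inhibition IC50.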

Structure (SMILES)	IC50 [1] [µM]	further results
Cc1ccc(C(=O)Nc2ccc3nc(N)ncc3c2)cc1	19	–
CCCCCCC(CCCCCC)NC(=O)CCCc1c[nH]c(N)n1	–	IC50 [2]: 5.3 µM
Nc1ncc2cc(NC(=O)c3ccc(I)cc3)ccc2n1	> 200	–
CCCCc1ccc(C(=O)Nc2ccc3nc(N)ncc3c2)cc1	39	–
CCCCCCC(=O)Nc1ccc2nc(N)ncc2c1	49	–
CCCc1ccc(C(=O)Nc2ccc3nc(N)ncc3c2)cc1.Cl	16	Activity [3]: Non-Toxic; hemolysis at 1 h, 500 µM [4]: 25%; hemolysis at 1 h, 200 µM [5]: 14%; HI [6]: > 33
CCCC(=O)Nc1ccc2nc(N)ncc2c1	37	–
CCCCCc1ccc(C(=O)Nc2ccc3nc(N)ncc3c2)cc1	39	–
CCCCCCc1ccc(C(=O)Nc2ccc3nc(N)ncc3c2)cc1	65	–
CS(=O)(=O)Nc1ccc2nc(N)ncc2c1	> 100	–
Nc1ncc2cc(NS(=O)(=O)c3cccs3)ccc2n1	> 100	–
CCCCCCCCC(=O)Nc1ccc2nc(N)ncc2c1	> 100	–
CCCS(=O)(=O)Nc1ccc2nc(N)ncc2c1	36	–
CC(=O)Nc1ccc2nc(N)ncc2c1	54	–
CCS(=O)(=O)Nc1ccc2nc(N)ncc2c1	34	–
Cl.Nc1ncc2cc(NC(=O)c3ccc(Cl)cc3)ccc2n1	15	Activity [3]: Non-Toxic; hemolysis at 1 h, 500 µM [4]: 24%; hemolysis at 1 h, 200 µM [5]: 4%; HI [6]: > 33

Structure (SMILES)	IC50 [1] [µM]	further results
Nc1ncc2cc(NC(=O)C(Cl)(Cl)Cl)ccc2n1	50	–
CCCCCCCC(=O)Nc1ccc2nc(N)ncc2c1	> 100	–
CCCCCCCc1ccc(C(=O)Nc2ccc3nc(N)ncc3c2)cc1	> 100	hemolysis at 1 h, 500 µM [4]: 57%; hemolysis at 1 h, 200 µM [5]: 31%
CCCCS(=O)(=O)Nc1ccc2nc(N)ncc2c1	60	–
CCCCCCS(=O)(=O)Nc1ccc2nc(N)ncc2c1	> 100	–
CCCCCC(=O)Nc1ccc2nc(N)ncc2c1	23	–
CCC(=O)Nc1ccc2nc(N)ncc2c1	42	–
Nc1ncc2cc(NC(=O)c3ccc(Br)cc3)ccc2n1	44	–
Nc1ncc2cc(NC(=O)c3cc(Cl)cc(Cl)c3)ccc2n1	42	–
Nc1ncc2cc(NC(=O)c3ccc(F)cc3)ccc2n1	> 200	–
Nc1ncc2cc(NC(=O)c3ccccc3)ccc2n1	34	–
Nc1ncc2cc(NC(=O)CCl)ccc2n1	43	–
Nc1ncc2cc(NC(=O)c3cc(F)cc(F)c3)ccc2n1	46	–
CCCCC(=O)Nc1ccc2nc(N)ncc2c1	26	–
CCc1ccc(C(=O)Nc2ccc3nc(N)ncc3c2)cc1	18	–
